Data from ChEMBL document CHEMBL1944580, “Synthesis of novel sulfonamide-1,2,4-triazoles, 1,3,4-thiadiazoles and 1,3,4-oxadiazoles, as potential antibacterial and antifungal agents. Biological evaluation and conformational analysis studies” (2012).
In brackets after ≈: the same amount, converted by molar mass.

Columns and labels:
[1] = system: Trichoderma viride; assay: Antifungal activity against Trichoderma viride IAM 5061 treated for 72 hrs followed by sub-cultivated for 5 days by serial dilution method; format: functional
In short: (§1)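 MFC obtained after the 72 h, 28 °C malt-broth microdilution (spore inoculum about 1.0 × 10^5 per well, compounds from 1 mg/ml DMSO). 2 µl was serially subcultured into 100 µl broth per well and incubated a further 5 days at 28 °C. MFC is the lowest concentration with no visible growth, taken as 99.5% killing of the original inoculum.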

[2] = system: Bacillus cereus; assay: Antibacterial activity against Bacillus cereus clinical isolate after 24 hrs by micro dilution method; format: functional
In short: (§2)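 Microdilution MIC in 96-well plates. Bacterial suspensions adjusted in sterile saline to 1.0 × 10^5 CFU/ml, giving 1.0 × 10^4 cfu per well in LB broth. Compounds tested at up to 1 mg/ml. Plates incubated 24 h. MIC taken as the lowest concentration with no visible growth under a binocular microscope. OD at 655 nm was also read against a blank and the positive control. Streptomycin and ampicillin were the positive controls.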

[3] = system: Escherichia coli; assay: Antibacterial activity against Escherichia coli ATCC 35210 treated for 24 hrs followed by sub-cultivated for 72 hrs by micro dilution method; format: functional
In short: (§3)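 2 µl from each well was serially subcultured into 100 µl fresh broth per well and incubated a further 72 h. MBC is the lowest concentration with no visible growth, taken as 99.5% killing of the original inoculum. Streptomycin and ampicillin were the positive controls.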

[4] = system: Staphylococcus aureus; assay: Antibacterial activity against Staphylococcus aureus ATCC 6538 after 24 hrs by micro dilution method; format: functional; details: ATCC 6538, 24 h; in short: as §2
[5] = system: Penicillium ochrochloron; assay: Antifungal activity against Penicillium ochrochloron ATCC 9112 treated for 72 hrs followed by sub-cultivated for 5 days by serial dilution method; format: functional; in short: as §1
[6] = system: Escherichia coli; assay: Antibacterial activity against Escherichia coli ATCC 35210 after 24 hrs by micro dilution method; format: functional; details: ATCC 35210, 24 h; in short: as §2
[7] = system: Talaromyces funiculosus; assay: Antifungal activity against Penicillium funiculosum ATCC 36839 after 72 hrs by serial dilution method; format: functional; details: ATCC 36839, 72 h
In short: (§4)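 Modified microdilution MIC. Spores were washed from malt agar cultures with sterile 0.85% saline containing 0.1% Tween 80 and adjusted to about 1.0 × 10^5 per 100 µl well in malt broth. Compounds were dissolved in DMSO (1 mg/ml). Plates incubated 72 h at 28 °C. MIC is the lowest concentration with no visible growth under a binocular microscope. Bifonazole and ketoconazole were the references.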

[8] = system: Trichoderma viride; assay: Antifungal activity against Trichoderma viride IAM 5061 after 72 hrs by serial dilution method; format: functional; details: IAM 5061, 72 h; in short: as §4
[9] = system: Enterobacter cloacae; assay: Antibacterial activity against Enterobacter cloacae human isolate after 24 hrs by micro dilution method; format: functional; in short: as §2
[10] = system: Aspergillus flavus; assay: Antifungal activity against Aspergillus flavus ATCC 9643 after 72 hrs by serial dilution method; format: functional; details: ATCC 9643, 72 h; in short: as §4
[11] = system: Aspergillus niger; assay: Antifungal activity against Aspergillus niger ATCC 6275 treated for 72 hrs followed by sub-cultivated for 5 days by serial dilution method; format: functional; in short: as §1
[12] = system: Aspergillus niger; assay: Antifungal activity against Aspergillus niger ATCC 6275 after 72 hrs by serial dilution method; format: functional; details: ATCC 6275, 72 h; in short: as §4
[13] = system: Aspergillus flavus; assay: Antifungal activity against Aspergillus flavus ATCC 9643 treated for 72 hrs followed by sub-cultivated for 5 days by serial dilution method; format: functional; in short: as §1
[14] = system: Aspergillus fumigatus; assay: Antifungal activity against Aspergillus fumigatus human isolate after 72 hrs by serial dilution method; format: functional; in short: as §4
[15] = system: Talaromyces funiculosus; assay: Antifungal activity against Penicillium funiculosum ATCC 36839 treated for 72 hrs followed by sub-cultivated for 5 days by serial dilution method; format: functional; in short: as §1
[16] = system: Fulvia fulva; assay: Antifungal activity against Fulvia fulva treated for 72 hrs followed by sub-cultivated for 5 days by serial dilution method; format: functional; in short: as §1
[17] = system: Penicillium ochrochloron; assay: Antifungal activity against Penicillium ochrochloron ATCC 9112 after 72 hrs by serial dilution method; format: functional; details: ATCC 9112, 72 h; in short: as §4
[18] = system: Bacillus cereus; assay: Antibacterial activity against Bacillus cereus clinical isolate treated for 24 hrs followed by sub-cultivated for 72 hrs by micro dilution method; format: functional; in short: as §3
[19] = system: Aspergillus versicolor; assay: Antifungal activity against Aspergillus versicolor ATCC 11730 after 72 hrs by serial dilution method; format: functional; details: ATCC 11730, 72 h; in short: as §4
[20] = system: Micrococcus flavus; assay: Antibacterial activity against Micrococcus flavus ATCC 10240 after 24 hrs by micro dilution method; format: functional; details: ATCC 10240, 24 h; in short: as §2
[21] = system: Staphylococcus aureus; assay: Antibacterial activity against Staphylococcus aureus ATCC 6538 treated for 24 hrs followed by sub-cultivated for 72 hrs by micro dilution method; format: functional; in short: as §3
[22] = system: Micrococcus flavus; assay: Antibacterial activity against Micrococcus flavus ATCC 10240 treated for 24 hrs followed by sub-cultivated for 72 hrs by micro dilution method; format: functional; in short: as §3
[23] = system: Aspergillus fumigatus; assay: Antifungal activity against Aspergillus fumigatus human isolate treated for 72 hrs followed by sub-cultivated for 5 days by serial dilution method; format: functional; in short: as §1
[24] = system: Pseudomonas aeruginosa; assay: Antibacterial activity against Pseudomonas aeruginosa ATCC 27853 after 24 hrs by micro dilution method; format: functional; details: ATCC 27853, 24 h; in short: as §2
[25] = system: Enterobacter cloacae; assay: Antibacterial activity against Enterobacter cloacae human isolate treated for 24 hrs followed by sub-cultivated for 72 hrs by micro dilution method; format: functional; in short: as §3
[26] = system: Fulvia fulva; assay: Antifungal activity against Fulvia fulva after 72 hrs by serial dilution method; format: functional; in short: as §4
[27] = system: Listeria monocytogenes; assay: Antibacterial activity against Listeria monocytogenes NCTC 7973 after 24 hrs by micro dilution method; format: functional; details: NCTC 7973, 24 h; in short: as §2
[28] = system: Salmonella typhimurium; assay: Antibacterial activity against Salmonella Typhimurium ATCC 13311 after 24 hrs by micro dilution method; format: functional, Salmonella enterica subsp. enterica serovar Typhimurium; details: Salmonella enterica, ATCC 13311, 24 h; in short: as §2
[29] = system: Listeria monocytogenes; assay: Antibacterial activity against Listeria monocytogenes NCTC 7973 treated for 24 hrs followed by sub-cultivated for 72 hrs by micro dilution method; format: functional; in short: as §3
[30] = system: Pseudomonas aeruginosa; assay: Antibacterial activity against Pseudomonas aeruginosa ATCC 27853 treated for 24 hrs followed by sub-cultivated for 72 hrs by micro dilution method; format: functional; in short: as §3
[31] = system: Salmonella typhimurium; assay: Antibacterial activity against Salmonella Typhimurium ATCC 13311 treated for 24 hrs followed by sub-cultivated for 72 hrs by micro dilution method; format: functional, Salmonella enterica subsp. enterica serovar Typhimurium; details: Salmonella enterica; in short: as §3
[32] = system: Aspergillus versicolor; assay: Antifungal activity against Aspergillus versicolor ATCC 11730 treated for 72 hrs followed by sub-cultivated for 5 days by serial dilution method; format: functional; in short: as §1

Structure (SMILES) | MFC [1] | MIC [2] | MBC [3] | MIC [4] | MFC [5] | MIC [6] | MIC [7] | MIC [8] | MIC [9] | MIC [10] | MFC [11] | MIC [12] | MFC [13] | MIC [14] | MFC [15] | MFC [16] | MIC [17] | MBC [18] | MIC [19] | MIC [20] | also measured
CCCCn1c(Cc2cc(OC)c(OC)cc2S(=O)(=O)N(C)C)n[nH]c1=S | 120 µM (≈ 49.7 µg/mL) | 240 µM (≈ 99.5 µg/mL) | 480 µM (≈ 199 µg/mL) | 240 µM (≈ 99.5 µg/mL) | 480 µM (≈ 199 µg/mL) | 480 µM (≈ 199 µg/mL) | 120 µM (≈ 49.7 µg/mL) | 60 µM (≈ 24.9 µg/mL) | 240 µM (≈ 99.5 µg/mL) | 60 µM (≈ 24.9 µg/mL) | 120 µM (≈ 49.7 µg/mL) | 60 µM (≈ 24.9 µg/mL) | 240 µM (≈ 99.5 µg/mL) | 120 µM (≈ 49.7 µg/mL) | 240 µM (≈ 99.5 µg/mL) | 240 µM (≈ 99.5 µg/mL) | 120 µM (≈ 49.7 µg/mL) | 480 µM (≈ 199 µg/mL) | 240 µM (≈ 99.5 µg/mL) | 240 µM (≈ 99.5 µg/mL) | MBC [21]: 480 µM (≈ 199 µg/mL); MBC [22]: 480 µM (≈ 199 µg/mL); MFC [23]: 240 µM (≈ 99.5 µg/mL); MIC [24]: 480 µM (≈ 199 µg/mL); MBC [25]: 240 µM (≈ 99.5 µg/mL); MIC [26]: 120 µM (≈ 49.7 µg/mL); MIC [27]: 240 µM (≈ 99.5 µg/mL); MIC [28]: 240 µM (≈ 99.5 µg/mL); MBC [29]: 240 µM (≈ 99.5 µg/mL); MBC [30]: 480 µM (≈ 199 µg/mL); MBC [31]: 240 µM (≈ 99.5 µg/mL); MFC [32]: 480 µM (≈ 199 µg/mL)
CC1(C)S[C@@H]2[C@H](NC(=O)[C@H](N)c3ccccc3)C(=O)N2[C@H]1C(=O)O [AMPICILLIN] | – | 250 µM (≈ 87.4 µg/mL) | 740 µM (≈ 259 µg/mL) | 250 µM (≈ 87.4 µg/mL) | – | 370 µM (≈ 129 µg/mL) | – | – | 370 µM (≈ 129 µg/mL) | – | – | – | – | – | – | – | – | 370 µM (≈ 129 µg/mL) | – | 250 µM (≈ 87.4 µg/mL) | MBC [21]: 370 µM (≈ 129 µg/mL); MBC [22]: 370 µM (≈ 129 µg/mL); MIC [24]: 740 µM (≈ 259 µg/mL); MBC [25]: 490 µM (≈ 171 µg/mL); MIC [27]: 370 µM (≈ 129 µg/mL); MIC [28]: 250 µM (≈ 87.4 µg/mL); MBC [29]: 490 µM (≈ 171 µg/mL); MBC [30]: 1240 µM (≈ 433 µg/mL); MBC [31]: 490 µM (≈ 171 µg/mL)
c1ccc(-c2ccc(C(c3ccccc3)n3ccnc3)cc2)cc1 (stereo unspecified) [BIFONAZOLE] | 800 µM (≈ 248 µg/mL) | – | – | – | 640 µM (≈ 199 µg/mL) | – | 640 µM (≈ 199 µg/mL) | 640 µM (≈ 199 µg/mL) | – | 480 µM (≈ 149 µg/mL) | 640 µM (≈ 199 µg/mL) | 480 µM (≈ 149 µg/mL) | 640 µM (≈ 199 µg/mL) | 480 µM (≈ 149 µg/mL) | 800 µM (≈ 248 µg/mL) | 640 µM (≈ 199 µg/mL) | 480 µM (≈ 149 µg/mL) | – | 320 µM (≈ 99.3 µg/mL) | – | MFC [23]: 640 µM (≈ 199 µg/mL); MIC [26]: 320 µM (≈ 99.3 µg/mL); MFC [32]: 640 µM (≈ 199 µg/mL)
CC(=O)N1CCN(c2ccc(OCC3COC(Cn4ccnc4)(c4ccc(Cl)cc4Cl)O3)cc2)CC1 (stereo unspecified) [KETOCONAZOLE] | 5700 µM (≈ 3030 µg/mL) | – | – | – | 3800 µM (≈ 2020 µg/mL) | – | 380 µM (≈ 202 µg/mL) | 4750 µM (≈ 2520 µg/mL) | – | 2850 µM (≈ 1510 µg/mL) | 950 µM (≈ 505 µg/mL) | 380 µM (≈ 202 µg/mL) | 3800 µM (≈ 2020 µg/mL) | 380 µM (≈ 202 µg/mL) | 950 µM (≈ 505 µg/mL) | 950 µM (≈ 505 µg/mL) | 3800 µM (≈ 2020 µg/mL) | – | 380 µM (≈ 202 µg/mL) | – | MFC [23]: 950 µM (≈ 505 µg/mL); MIC [26]: 380 µM (≈ 202 µg/mL); MFC [32]: 950 µM (≈ 505 µg/mL)
CN[C@@H]1[C@H](O[C@H]2[C@H](O[C@H]3[C@H](O)[C@@H](O)[C@H](N=C(N)N)[C@@H](O)[C@@H]3N=C(N)N)O[C@@H](C)[C@]2(O)C=O)O[C@@H](CO)[C@H](O)[C@H]1O [STREPTOMYCIN] | – | 90 µM (≈ 52.3 µg/mL) | 520 µM (≈ 302 µg/mL) | 40 µM (≈ 23.3 µg/mL) | – | 260 µM (≈ 151 µg/mL) | – | – | 170 µM (≈ 98.9 µg/mL) | – | – | – | – | – | – | – | – | 170 µM (≈ 98.9 µg/mL) | – | 170 µM (≈ 98.9 µg/mL) | MBC [21]: 90 µM (≈ 52.3 µg/mL); MBC [22]: 340 µM (≈ 198 µg/mL); MIC [24]: 170 µM (≈ 98.9 µg/mL); MBC [25]: 340 µM (≈ 198 µg/mL); MIC [27]: 170 µM (≈ 98.9 µg/mL); MIC [28]: 170 µM (≈ 98.9 µg/mL); MBC [29]: 340 µM (≈ 198 µg/mL); MBC [30]: 340 µM (≈ 198 µg/mL); MBC [31]: 340 µM (≈ 198 µg/mL)
